Most compounds without a hit are left out; they make up all but 2.2% or so of the library.
SIAE inh = inhibitors of human sialic acid acetylesterase SIAE. 370,000 compounds, 0.69% hits. AID 1053197. inhibition, % at 9.66 µM. SIAE FP-Rh probe binding, fluorescence polarization;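 active = inhibition above a cutoff: mean of compounds within the control limits plus 3 SD of those, cut at about 17% in these data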;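 note: 0% = plate median of compound wells and 100% = probe without SIAE protein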
LEDGF integ inh = blocks HIV-1 LEDGF/p75-dependent DNA integration; inhibition, % at 3.7 µM; AID 743269; 370,000 compounds, 0.64% hits; TR-FRET IN-LEDGF/p75 DNA integration, Eu/Cy5;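 active = inhibition above the screen-wide mean plus 3 SD, cut at about 13% in these data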;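 note: signal is the Cy5 over europium emission ratio at 671 and 618 nm; 0% = plate median of compound wells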
mABHD4 FP = ABHD4 (mouse) inhibition, primary FP screen. purified mABHD4, FP-Rh probe fluorescence polarization. 370,000 compounds, 0.54% hits. Q8VD66. inhibition, % at 8.92 µM;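 active = inhibition exceeding the mean over every tested compound plus 3 SD, cut at about 30% in these data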;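 note: 0% = plate median of compound wells and 100% = S159A mutant with DMSO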
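Assay system: wild-type mouse ABHD4 protein; compound: single nominal dose of 8.92 µM, 0.89% DMSO final; schedule: 45 min + 60 min at 25 °C; measured by: FP readout, ex 525 nm / em 598 nm; evaluation: % inhibition of FP-Rh probe binding versus controls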
TDP2 inh = TDP2 (human) inhibition, absorbance primary screen | O95551 | recombinant TDP2, T5PNP hydrolysis, p-nitrophenol absorbance 415 nm | inhibition, % at 12.8 µM | 370,000 compounds, 0.34% hits;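 active = inhibition above the mean of all tested compounds plus 3 SD, set per campaign, cut at about 25% in these data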;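 note: 0% = DMSO with enzyme and 100% = buffer with substrate but no TDP2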
Target sequence (O95551 whole entry, looked up): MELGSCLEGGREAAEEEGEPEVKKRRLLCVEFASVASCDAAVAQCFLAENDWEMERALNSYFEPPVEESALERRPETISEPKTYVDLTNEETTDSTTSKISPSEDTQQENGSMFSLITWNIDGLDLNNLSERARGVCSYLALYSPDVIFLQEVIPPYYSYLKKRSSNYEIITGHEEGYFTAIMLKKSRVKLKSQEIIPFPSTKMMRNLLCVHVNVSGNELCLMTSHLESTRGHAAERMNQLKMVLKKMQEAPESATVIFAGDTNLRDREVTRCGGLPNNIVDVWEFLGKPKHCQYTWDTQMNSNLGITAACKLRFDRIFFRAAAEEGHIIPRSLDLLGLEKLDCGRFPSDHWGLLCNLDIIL
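Material: recombinant human TDP2; quantity: TDP2 enzyme at 120 nM final; medium: Tris-HCl pH 7.5 with MgCl2; compound: single concentration, 12.8 µM nominal, with 1% DMSO; incubation: 2 h enzyme incubation at 37 °C; signal: epi absorbance; measure: percent inhibition; benchmarks: high control without enzyme, low control DMSO plus TDP2; repeats: singlicate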
TCR CD3 inh = inhibitors of human TCR-CD3 interaction; 360,000 compounds, 0.37% hits; inhibition, % at 9.4 µM; TAMRA-labeled TCR probe fluorescence, biochemical; AID 651800; in the data active = inhibition above about 19%;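 note: recombinant mutant TCR 2C K166C tagged with TAMRA read by polarization; 0% = receptor in buffer alone and 100% = receptor with positive control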
HTRA1 inhibitor = HTRA1 (human) protease inhibition; Q92743; 340,000 compounds, 0.5% hits; inhibition, % at 5.96 µM; recombinant HTRA1, FP-rhodamine activity-based probe, fluorescence polarization; in the data active = inhibition above about 36%;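 note: 0% = enzyme with DMSO and 100% = wells lacking enzyme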
IN multimer act = counter-screen for LEDGF/p75 integration inhibitors: HIV-1 integrase multimerization activators; shares compounds with LEDGF integ inh; TR-FRET HIV-1 integrase multimerization, biochemical; activation, % at 7.7 µM; 2,000 compounds, 17% hits; in the data active = activation above about 8.9%
TR-FRET interf = counter-screen for LEDGF/p75 integration inhibitors: TR-FRET optical interference. shares compounds with LEDGF integ inh. TR-FRET optical interference counterscreen, HIV-1 IN multimerization. inhibition, % at 7.7 µM. 2,000 tested, under 10 active. AID 1053135;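 active = inhibition above the mean over all tested compounds plus 3 SD, which no compound reached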;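 note: 0% = integrase with antibodies and DMSO and 100% = antibodies without integrase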
IN-LEDGF confirm = confirmation of HIV-1 LEDGF/p75-dependent integration inhibitors | AID 1053136 | inhibition, % at 3.7 µM | shares compounds with LEDGF integ inh | 2,000 compounds, 36% hits | TR-FRET LEDGF/p75-dependent HIV-1 integration, biochemical; in the data active = inhibition above about 14%
* = called active by the depositor; · = not tested or not shown.

SMILES	SIAE inh	LEDGF integ inh	mABHD4 FP	TDP2 inh	TCR CD3 inh	HTRA1 inhibitor	IN multimer act	TR-FRET interf	IN-LEDGF confirm
CC(C)c1ccc(N2C(=O)NC(=O)/C(=C\C=C\c3ccco3)C2=O)cc1	-29	23*	-3	8	-12	·	2	-6	31*
CCCCn1nnnc1C(CCc1ccccc1)N1CCC(n2c(=O)[nH]c3ccccc32)CC1 (centres undefined)	-4	20*	4	4	-1	·	0	0	-3
COc1ccc(CN2C(=O)NC(=O)/C(=C\c3ccco3)C2=O)cc1	-5	14*	-19	-3	-4	15	6	-21	18*
COC(=O)C1=C(c2cccc(OCc3ccccc3)c2)C[C@@H]2CC[C@H]1N2C(=O)NCc1ccccc1C(F)(F)F	-8	0	-20	-3	-2	-32	·	·	·
CN1C[C@H](CO)C=C2c3cccc4[nH]cc(c34)C[C@H]21	14	16*	22	13	4	16	1	-4	3
CC12CCC(=O)CC1CCC1C2C(=O)CC2(C)C1CCC2(C)O (centres undefined)	4	-3	5	4	-5	1	·	·	·
CC12CC(O)C3C(CCC4=CC(=O)CCC43C)C1CCC2=O (centres undefined)	-1	-4	5	-2	-7	5	·	·	·
COc1cc(OC)c(OC)cc1/C=C1/C(=O)NC(=O)N(Cc2ccccc2)C1=O	-13	-2	5	-4	-9	1	·	·	·
Cc1cc(/C=C2\C(=O)NC(=O)N(c3ccc(Br)cc3)C2=O)c(C)n1-c1cc(C(=O)O)cc(C(=O)O)c1	-1	44*	4	13	5	-4	3	-16	31*
COC(=O)C1=C(c2ccc(-c3ccccc3)c(F)c2)C[C@@H]2CC[C@H]1N2C(=O)NCc1cccc2ccccc12	-11	0	17	-7	3	-37	·	·	·
Clc1cccc(CNCCc2ccc3c(c2)OCO3)c1	5	15*	12	11	-7	0	0	0	-2
O=C(CNC(=O)OCc1ccccc1)NC(Cc1ccccc1)P(=O)(Oc1ccccc1)Oc1ccccc1 (centres undefined)	8	-1	6	5	·	·	·	·	·
CN1CCC(O)(c2ccccc2)C2CCCC21 (centres undefined)	5	37*	1	9	0	-3	-3	14	2
O=c1[nH]c2ccccc2n1C1CCN(C(CCc2ccccc2)c2nnnn2-c2ccc3c(c2)OCCO3)CC1 (centres undefined)	-12	-2	-9	0	-6	·	·	·	·
COC(=O)C1=C(c2c(C)noc2C)C[C@@H]2CC[C@H]1N2C(=O)NCCNC(C)=O	-11	2	2	2	0	-3	·	·	·
Cc1ccc(S(=O)(=O)NCCC(=O)Nc2ccc(Cl)cc2C(=O)c2ccccc2)cc1	-7	28*	-6	1	10	-20	1	-6	-2
CCN(CC)c1ccc(/C=C2/C(=O)NC(=O)N(Cc3ccco3)C2=O)cc1	-87	71*	-71	17	-72	-17	6	-29	30*
O=C1NC(=S)NC(=O)C1=Cc1cccn1-c1ccc(O)cc1	8	33*	29	-3	6	20	10*	-50	73*
O=C1NC(=O)N(CCc2ccc(F)cc2)C(=O)/C1=C/c1ccco1	-7	80*	16	14	-17	31	8	-31	16*
CCN(C)C(C)Cc1cccc(C(F)(F)F)c1 (centres undefined)	6	0	-5	-17	-11	·	·	·	·
CCN1C(=O)C(=C/C=C/c2ccco2)C(=O)N(CC)C1=S	-81	39*	-134	-4	-52	-67	2	-8	51*
Cc1ccc(/C=C2/C(=O)NC(=O)N(CCc3ccc(F)cc3)C2=O)o1	-26	-2	2	-2	-3	-12	·	·	·
CC(C)NC1C2CCC(CC2)C1(O)c1ccc(Cl)c(Cl)c1 (centres undefined)	-3	-2	4	0	3	-6	·	·	·
Cc1cccc(OCCn2cccc2/C=C2/C(=O)NC(=O)N(Cc3ccco3)C2=O)c1	12	50*	-2	8	3	·	4	-15	24*
COc1cccc(N2C(=O)/C(=C/c3ccc(C)o3)C(=O)NC2=S)c1	-1	4	9	9	-3	-1	·	·	·
SMILES	SIAE inh	LEDGF integ inh	mABHD4 FP	TDP2 inh	TCR CD3 inh	HTRA1 inhibitor	IN multimer act	TR-FRET interf	IN-LEDGF confirm
CC(C)N1C(=O)/C(=C/C=C/c2ccco2)C(=O)N(Cc2ccco2)C1=O	-17	69*	-27	2	-43	-14	-1	3	51*
COc1ccccc1/C=C1\C(=O)NC(=S)N(c2ccccc2)C1=O	1	5	7	-10	-8	0	·	·	·
C[C@@H]1CN([C@@H](C)CO)C(=O)CCCn2nncc2CO[C@@H]1CN(C)C(=O)Oc1cccc2ccccc12	1	2	-1	-5	5	-1	·	·	·
Cc1ccc(S(=O)(=O)Nc2cc(C(=O)N3CCC4(CC3)OCCO4)ccc2N2CCCCC2)cc1	0	16*	-1	1	-2	-7	-1	2	-1
O=C(N/N=C/c1c(O)n(CCc2ccc(F)cc2)c(=O)[nH]c1=O)c1ccccc1	3	4	-1	-10	10	·	·	·	·
Cc1ccc(OCC(=O)Nc2ccc(Cl)cc2C(=O)c2ccccc2)cc1	-1	-2	-1	-2	-2	2	·	·	·
COC(=O)C1=C(c2ccc(-c3ccccc3)c(F)c2)C[C@@H]2CC[C@H]1N2C(=O)NCCOc1ccc(OC)cc1	-13	15*	4	-22	-2	-41	-2	8	-6
O=[As](O)(O)c1ccc(N=Nc2ccc(O)cc2)cc1	-1	-3	6	5	-4	-2	·	·	·
CCOc1cccc(N2C(=O)/C(=C/c3ccco3)C(=O)NC2=S)c1	-6	22*	-7	-5	-79	14	9.8*	-49	76*
Cc1cccc(C)c1-n1nnnc1C(c1cccs1)N1CCC2(CC1)C(=O)NCN2c1ccccc1 (centres undefined)	-7	-3	-12	-8	-8	·	·	·	·
Cc1cc(/C=C2\C(=O)NC(=O)N(c3cccc(F)c3)C2=O)c(C)n1-c1cc(C(=O)O)cc(C(=O)O)c1	-8	39*	3	0	6	-8	5	-27	24*
Cc1cc(/C=C2/C(=O)NC(=O)N(Cc3ccco3)C2=O)c(C)n1-c1ccccc1	-13	53*	-3	-10	0	-5	1	-4	11
